Assay results from different studies.
Each line is one published result; the experiments were not run side by side.
Target: NUAK family SNF1-like kinase 2 (NUAK2, Homo sapiens, UniProt Q9H093)
Sequence (Q9H093 1-628, as in one of the studies): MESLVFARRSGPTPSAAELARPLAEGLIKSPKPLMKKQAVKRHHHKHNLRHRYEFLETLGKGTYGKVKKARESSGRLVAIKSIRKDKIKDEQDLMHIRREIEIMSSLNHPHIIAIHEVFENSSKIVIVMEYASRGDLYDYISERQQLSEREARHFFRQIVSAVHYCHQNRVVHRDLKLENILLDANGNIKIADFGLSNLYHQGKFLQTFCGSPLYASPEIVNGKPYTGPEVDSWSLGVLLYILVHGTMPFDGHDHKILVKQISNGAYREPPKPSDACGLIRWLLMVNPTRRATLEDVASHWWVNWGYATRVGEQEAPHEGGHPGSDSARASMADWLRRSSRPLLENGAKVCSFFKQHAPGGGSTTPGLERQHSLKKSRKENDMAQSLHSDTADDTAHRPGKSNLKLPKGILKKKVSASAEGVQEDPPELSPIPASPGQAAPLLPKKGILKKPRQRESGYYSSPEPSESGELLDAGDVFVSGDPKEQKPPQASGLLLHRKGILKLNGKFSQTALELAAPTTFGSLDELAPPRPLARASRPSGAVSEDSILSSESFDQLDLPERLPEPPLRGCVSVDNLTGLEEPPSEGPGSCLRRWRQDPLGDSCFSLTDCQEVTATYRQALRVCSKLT

| SMILES | observed | technique | concentration | remaining binding |
| --- | --- | --- | --- | --- |
| O=C(NCC1CCOCC1)c1n[nH]cc1NC(=O)c1c(F)cccc1F | binding | competition with immobilised ligand | 1 µM | 70% |
| Cn1cc(Cl)c2c(Oc3c(F)cc(Nc4cc(Cl)nc(N)n4)cc3F)ccnc21 | cell-free assay | competition with immobilised ligand | 0.1 µM | 85% |
| C[C@H]1CCN(c2nccc(-c3cnn4ncccc34)n2)C1 | binding | – | 1 µM | 79% |
| C[C@@H]1CN(c2ccc3ncc(-c4ccc5[nH]nc(C6CC6)c5c4)n3n2)C[C@H](C)O1 | binding | competition with immobilised ligand | 50 nM | 89% |
| Nc1c(C(=O)NCc2ccc(C(=O)NCCCC3CCCCC3)cc2)cnn1-c1ccccc1 | cell-free assay | competition with immobilised ligand | 0.1 µM | 100% |
| CN(C)c1nccc(-c2cnc3ncccn23)n1 | binding | – | 1 µM | 83% |
| CCN1CCN(Cc2ccc(C(=O)Nc3ccc(C)c(Oc4ccc5c(c4)CC(=O)N5)c3)cc2C(F)(F)F)CC1 | binding | competition with immobilised ligand | 1 µM | 100% |
| N[C@@H]1CCN(c2nccc(-c3cnn4ncccc34)n2)C1 | binding | – | 1 µM | 100% |
| Nc1ncc2c(n1)-c1c([nH]c3ccc(C#CC4CC4)cc13)CCCC2 | binding | competition with immobilised ligand | 1 µM | 92% |
| CNC(=O)Nc1ccc2c(c1)CC[C@@]21OC(=O)N(CC(=O)N(Cc2ccc(F)cc2)[C@@H](C)C(F)(F)F)C1=O | cell-free assay | competition with immobilised ligand | 1 µM | 74% |
| COc1cnc(Nc2cccc(S(N)(=O)=O)c2)nc1N1CCN(c2ccccc2)CC1 | binding | competition with immobilised ligand | 1 µM | 62% |
| CN(CCCC(F)(F)F)c1nccc(-c2cnn3ncccc23)n1 | binding | – | 1 µM | 92% |
| O=C(N1CCS(=O)(=O)CC1)N1C[C@H](c2ccc(OC(F)(F)F)cc2)C[C@H](c2nc(C3CC3)no2)C1 | cell-free assay | competition with immobilised ligand | 1 µM | 100% |
| c1cncc(-c2cccc(Nc3nccc(NC4CCCCC4)n3)c2)c1 | binding | competition with immobilised ligand | 10 µM | 17% |
| c1cnn2ncc(-c3ccnc(N4CCC45COC5)n3)c2c1 | binding | – | 1 µM | 64% |
| Cc1cnc(Nc2ccc(C(=O)N3CCC(N4CCCC4)CC3)cc2)nc1-c1cc2ccccc2s1 | binding | competition with immobilised ligand | 1 µM | 1% |
| CS(=O)(=O)NCC[C@H](NC(=O)c1cncc2c1cnn2-c1ccc(F)cc1)c1ccnc(S(C)(=O)=O)c1 | cell-free assay | competition with immobilised ligand | 1 µM | 100% |
| O=C(c1ccc(Nc2ncc(Cl)c(-c3cc4ccccc4s3)n2)cc1)N1CCC(N2CCCC2)CC1 | binding | competition with immobilised ligand | 1 µM | 0.8% |
| F[C@@H]1CCN(c2nccc(-c3cnn4ncccc34)n2)C1 | binding | – | 1 µM | 88% |
| CNCc1ccccc1-c1csc([C@H](C)Nc2nc(C)nc3cc(OC)c(OC)cc23)c1 | cell-free assay | competition with immobilised ligand | 1 µM | 100% |
| O=C(NCCCN1CCOCC1)c1ccc(Nc2nccc(-c3cc4ccccc4s3)n2)cc1 | binding | competition with immobilised ligand | 1 µM | 26% |
| FC(F)(F)Oc1cccc(-c2cnc3ccc(-c4ccncc4)nn23)c1 | binding | competition with immobilised ligand | 5 µM | 37% |
